From the array DNA melting data of Ke et al. (doi:10.1101/2024.01.08.574731) come the findings set out here.

Series [1] is described as follows: folding enthalpy; higher = less favourable; fluorescence melt of hairpins on a sequencing array, two-state fit. As to conditions: sodium 0.088 M. In short, it runs like this:
(§1)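 Two-state fits, bootstrapped, provided melting temperature and folding enthalpy from Cy3 fluorescence normalised to pre-quench Cy3 and to control constructs. Library hairpins with annealed Cy3 and quencher oligos were imaged on a sequenced MiSeq flow cell in 50 mM Na-HEPES pH 8.0, 25 mM NaCl, at 2.5 °C intervals up to 60 °C. Four replicates were combined with inverse-variance weighting. A 9.35 °C upward shift was applied to fitted temperatures to match UV melts.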

A short description of series [2]: melting temperature; fluorescence melt of hairpins on a sequencing array, two-state fit, raised by 9.35 °C to match UV melts. The settings on record: sodium 0.088 M. In short, it runs like this: as §1

As for GCCACCGAAAGGTGCGGC ((((((....)))..))), the folding enthalpy in series [1] was -13.1 kcal/mol. Further, the Tm in series [2] amounted to 60.8 °C.

Regarding GCCACCGAAAGGTGTGGC ((((((....)))..))), the folding enthalpy in series [1] was -17.5 kcal/mol. Also, in series [2], the Tm was 58.2 °C.

For the sequence GCCACCGAAAGGTTAGGC ((((((....)))..))), in series [1], the folding enthalpy is -25.5 kcal/mol. In addition, in series [2], the Tm is 51.1 °C.

Take GCCACCGAAAGGTTTGGC ((((((....)))..))): in series [1], the folding enthalpy is -26.6 kcal/mol. Moreover, the Tm in series [2] was 48.7 °C.

With GCCACCGGAAACGGCAGC ((..(((....)))..)), in series [1], the folding enthalpy is -15.6 kcal/mol. Further, in series [2], the Tm was 31 °C.

As for GCCACCGGAAACGGTAGC ((.((((....)))).)), the folding enthalpy in series [1] was -21.2 kcal/mol. The Tm in series [2] was 48.1 °C.

Turning to GCCACGCCGAAAGGCGGC (((..(((....)))))), the folding enthalpy in series [1] was -7.28 kcal/mol. Moreover, the Tm in series [2] came to 48.3 °C.

On to GCCACGCGAAAGCATGGC ((((.((....)).)))), for which, in series [1], the folding enthalpy is -32.9 kcal/mol. In addition, the Tm in series [2] was determined as 66.8 °C.

On to GCCACGCGAAAGCCGGGC (((..((....))..))), for which the folding enthalpy in series [1] was -24.1 kcal/mol. The Tm in series [2] was determined as 58 °C.

In the case of GCCACGCGAAAGCCTCGC ((.(.((....)).).)), the folding enthalpy in series [1] was -7.67 kcal/mol. Moreover, the Tm in series [2] turned out to be 27 °C.

On to GCCACGCGAAAGCGCAGC ((..(((....)))..)), for which the folding enthalpy in series [1] is -10.6 kcal/mol. Moreover, the Tm in series [2] came to 43.6 °C.

For the sequence GCCACGCGAAAGCGGTGC ((..(((....)))..)), the folding enthalpy in series [1] was -13.3 kcal/mol. In series [2], the Tm was found to be 50.1 °C.

Turning to GCCACGCGAAAGCTCGGC (((..((....))..))), the folding enthalpy in series [1] is -22 kcal/mol. Also, the Tm in series [2] is 51.2 °C.

Turning to GCCACGCGAAAGCTGGGC (((..((....))..))), in series [1], the folding enthalpy is -27 kcal/mol. Moreover, the Tm in series [2] stood at 60 °C.

With GCCACGCGAAAGCTTCGC ((.(.((....)).).)), the folding enthalpy in series [1] is -7.03 kcal/mol. The Tm in series [2] turned out to be 33.6 °C.

On to GCCACGGGAAACCGCGAC (.(.(((....))).).), for which the folding enthalpy in series [1] is -12.1 kcal/mol. Moreover, the Tm in series [2] worked out at 29.1 °C.

Consider GCCACGGGAAACCGTGAC (.(((((....))))).), for which the folding enthalpy in series [1] is -16.5 kcal/mol. Moreover, in series [2], the Tm stood at 51.1 °C.

GCCACGGGAAACTGTGGC (((((.(....).))))): the folding enthalpy in series [1] is -43.2 kcal/mol. In series [2], the Tm came to 63.2 °C.

With GCCACTGCGAAAGCAGGC (((..(((....)))))), the folding enthalpy in series [1] was -8.9 kcal/mol. Besides, the Tm in series [2] amounted to 46 °C.

With GCCACTGGAAACAGCGAC (.(.(((....))).).), in series [1], the folding enthalpy was -13.9 kcal/mol. Further, the Tm in series [2] turned out to be 26 °C.

Take GCCAGACGAAAGTCAGGC (((.(((....))).))): in series [1], the folding enthalpy was -32.6 kcal/mol. In series [2], the Tm came to 64.8 °C.

With GCCAGCCCGAAAGGGGGC (((..(((....)))))), in series [1], the folding enthalpy was -14.7 kcal/mol. Moreover, in series [2], the Tm worked out at 55.3 °C.

For GCCAGCCGAAAGGCCGGC (((.(((....))).))), the folding enthalpy in series [1] is -27.4 kcal/mol. Also, the Tm in series [2] was 68.4 °C.

Consider GCCAGCGAAAGCTAGGC ((((((....))).))), for which, in series [1], the folding enthalpy was -25.9 kcal/mol. The Tm in series [2] amounted to 66 °C.

GCCAGCGAAAGCTCAGGC ((((((....)))..))): the folding enthalpy in series [1] is -30.4 kcal/mol. The Tm in series [2] came to 49.9 °C.

With GCCAGCGAAAGCTGCGGC ((((((....)))..))), the folding enthalpy in series [1] is -13 kcal/mol. In series [2], the Tm was 61.4 °C.

For GCCAGCGAAAGCTGTGGC ((((((....)))..))), in series [1], the folding enthalpy was -15.1 kcal/mol. Further, in series [2], the Tm is 56.6 °C.

As to GCCAGGACGAAAGTCGGC (((..(((....)))))), in series [1], the folding enthalpy is -27.3 kcal/mol. In series [2], the Tm was found to be 52.6 °C.

On to GCCAGGCGAAAGCAGGGC (((..((....))..))), for which the folding enthalpy in series [1] is -32.1 kcal/mol. Further, the Tm in series [2] amounted to 64 °C.

For GCCAGGCGAAAGCCCAGC ((..(((....)))..)), in series [1], the folding enthalpy was -13.5 kcal/mol. Also, in series [2], the Tm is 40.2 °C.
